The values that follow come from ChEMBL document CHEMBL1134399 (J Med Chem, 2001).

For one test, the target named is Somatostatin receptor. In words: Antagonism of in vitro SRIF inhibition of GH release from rat pituitary cells in culture. Format: functional, cell-based. Particulars: pituitary gland cell. In a few lines:
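Dispersed anterior pituitary cells from adult male rats, cultured 4–5 days at 37 °C. Six doses per plate, triplicate wells. GH measured by double antibody RIA. Antagonist IC50 versus SRIF is the mean ± SEM of n dose-response curves.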

The target of test [1] is Somatostatin receptor type 5 (Homo sapiens, UniProt P35346). In words: Ability to displace [125 I]labelled Tyr11-somatostatin from human hsst-5 receptor expressed on CHO cells. Format: cell-based. A digest of the protocol:
(§1)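 Membranes from stably transfected CHO-K1 clones, prepared in ice-cold 50 mM Tris-HCl and resuspended in 10 mM Tris-HCl. Stopped by filtration through PEI-soaked GF/C filters. Nonspecific binding taken with 1.0 μM SRIF. Ki ± SEM from concentration-dependent displacement.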

For test [2], the target named is Somatostatin receptor type 3 (Homo sapiens, UniProt P32745). In words: Ability to displace [125 I]labelled Tyr11-somatostatin from human hsst-3 receptor expressed on CHO cells. In kind it is cell-based. A digest of the protocol:
as §1

In test [3] the target is Somatostatin receptor type 1 (Homo sapiens, UniProt P30872). The test is described as follows: Ability to displace [125 I]labelled Tyr11-somatostatin from human hsst-1 receptor expressed on CHO cells. Format: cell-based. A digest of the protocol: as §1
Chain of Somatostatin receptor type 1 (P30872 whole entry): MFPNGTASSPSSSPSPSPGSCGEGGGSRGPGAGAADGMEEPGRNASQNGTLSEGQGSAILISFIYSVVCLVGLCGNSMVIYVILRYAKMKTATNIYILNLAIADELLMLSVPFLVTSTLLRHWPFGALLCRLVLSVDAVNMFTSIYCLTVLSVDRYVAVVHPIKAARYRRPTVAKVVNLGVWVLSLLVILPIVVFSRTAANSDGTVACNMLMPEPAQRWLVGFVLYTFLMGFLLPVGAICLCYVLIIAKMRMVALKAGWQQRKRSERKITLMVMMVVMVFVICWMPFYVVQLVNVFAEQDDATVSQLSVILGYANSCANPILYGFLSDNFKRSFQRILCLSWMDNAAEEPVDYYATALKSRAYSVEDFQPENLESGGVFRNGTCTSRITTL
Test [4] concerns the target Somatostatin receptor type 2 (Homo sapiens, UniProt P30874). The test is described as follows: Ability to displace [125 I]labelled Tyr11-somatostatin from human hsst-2 receptor expressed on CHO cells. Format: cell-based.
Test [5] concerns the target Somatostatin receptor type 4 (Homo sapiens, UniProt P31391). In words: Ability to displace [125 I]labelled Tyr11-somatostatin from human hsst-4 receptor expressed on CHO cells. In kind it is cell-based. In a few lines: as §1

One may read the IC50 as the concentration that inhibits the measured activity by half. The low end stands for greater potency, the high end for weaker potency. A word on the Ki: it is a measure of affinity in units of concentration, obtained from inhibition or displacement. Low readings indicate tighter binding, high ones weaker binding.

Where a SMILES comes first, the peptide text is derived from it. Bridges are numbered along the chain shown (N, C = ends). [ ]: non-standard residue; d: D form. Phe(4-CF3) = N[C@@H](Cc1ccc(C(F)(F)F)cc1)C(=O)O; 2Nal = N[C@@H](Cc1ccc2ccccc2c1)C(=O)O; 3Pal = N[C@@H](Cc1cccnc1)C(=O)O; NMeK = CN[C@@H](CCCCN)C(=O)O

Chain of Somatostatin receptor type 2 (P30874 whole entry): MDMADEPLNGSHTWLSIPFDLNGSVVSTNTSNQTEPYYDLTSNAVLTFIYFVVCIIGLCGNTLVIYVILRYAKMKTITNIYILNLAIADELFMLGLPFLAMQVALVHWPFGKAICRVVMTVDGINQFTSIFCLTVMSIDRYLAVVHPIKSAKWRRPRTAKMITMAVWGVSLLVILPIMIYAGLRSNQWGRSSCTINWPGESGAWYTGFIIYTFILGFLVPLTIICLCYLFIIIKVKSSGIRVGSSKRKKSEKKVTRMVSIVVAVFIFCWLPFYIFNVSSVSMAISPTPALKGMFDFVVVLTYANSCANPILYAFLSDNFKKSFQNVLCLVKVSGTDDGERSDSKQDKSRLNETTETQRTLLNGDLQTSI
Chain of Somatostatin receptor type 4 (P31391 whole entry): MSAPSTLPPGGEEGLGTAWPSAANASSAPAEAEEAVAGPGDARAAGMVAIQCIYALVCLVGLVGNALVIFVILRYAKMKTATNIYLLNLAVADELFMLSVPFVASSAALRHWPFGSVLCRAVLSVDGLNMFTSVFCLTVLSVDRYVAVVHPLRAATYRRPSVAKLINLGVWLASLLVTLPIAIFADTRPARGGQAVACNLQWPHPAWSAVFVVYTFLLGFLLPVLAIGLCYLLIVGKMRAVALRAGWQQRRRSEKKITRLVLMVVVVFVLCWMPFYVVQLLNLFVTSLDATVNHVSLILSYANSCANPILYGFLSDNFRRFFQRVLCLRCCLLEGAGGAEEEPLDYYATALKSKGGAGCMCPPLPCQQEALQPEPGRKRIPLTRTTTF
Chain of Somatostatin receptor type 3 (P32745 whole entry): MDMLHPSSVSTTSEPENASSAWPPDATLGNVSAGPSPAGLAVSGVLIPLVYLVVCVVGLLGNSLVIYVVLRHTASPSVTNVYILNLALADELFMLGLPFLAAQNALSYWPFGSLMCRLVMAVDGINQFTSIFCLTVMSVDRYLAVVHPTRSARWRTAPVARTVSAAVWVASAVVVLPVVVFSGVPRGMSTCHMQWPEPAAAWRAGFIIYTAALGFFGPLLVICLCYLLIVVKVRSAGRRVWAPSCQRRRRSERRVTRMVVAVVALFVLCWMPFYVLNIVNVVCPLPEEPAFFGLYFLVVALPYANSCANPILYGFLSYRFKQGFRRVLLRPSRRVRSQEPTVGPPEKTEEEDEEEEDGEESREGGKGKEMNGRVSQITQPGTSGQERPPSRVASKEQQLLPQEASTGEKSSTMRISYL
Chain of Somatostatin receptor type 5 (P35346 whole entry): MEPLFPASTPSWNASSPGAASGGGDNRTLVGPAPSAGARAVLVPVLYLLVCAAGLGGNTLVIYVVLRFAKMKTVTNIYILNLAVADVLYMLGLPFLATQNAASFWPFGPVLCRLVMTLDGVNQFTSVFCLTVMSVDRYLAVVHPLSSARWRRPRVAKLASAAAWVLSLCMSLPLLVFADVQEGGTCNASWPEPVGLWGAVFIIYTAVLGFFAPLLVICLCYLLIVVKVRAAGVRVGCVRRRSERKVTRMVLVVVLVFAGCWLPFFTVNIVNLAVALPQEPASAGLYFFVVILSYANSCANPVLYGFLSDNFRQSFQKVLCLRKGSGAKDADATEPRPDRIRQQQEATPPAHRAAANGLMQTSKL

The compound `CN[C@@H](Cc1ccc(Cl)cc1)C(=O)N[C@H]1CSSC[C@H](C(=O)N[C@@H](Cc2ccc3ccccc3c2)C(N)=O)NC(=O)[C@@H]([C@H](C)O)NC(=O)[C@H](CCCCN)NC(=O)[C@@H](Cc2c[nH]c3ccccc23)NC(=O)[C@H](Cc2cccnc2)NC1=O` registered a half-inhibitory concentration (IC50) against Somatostatin receptor of 7.8 nM.

For `C[C@H](O)[C@H]1NC(=O)[C@H](CCCCN)N(C)C(=O)[C@@H](Cc2c[nH]c3ccccc23)N(C)C(=O)[C@H](Cc2cccnc2)NC(=O)[C@@H](NC(=O)[C@@H](N)Cc2ccc(Cl)cc2)CSSC[C@H](C(=O)N[C@@H](Cc2ccc3ccccc3c2)C(N)=O)NC1=O`, the IC50 against Somatostatin receptor is listed as 2.5 nM.

On to `C[C@@H](O)[C@@H]1NC(=O)[C@H](CCN)NC(=O)[C@@H](Cc2c[nH]c3ccccc23)NC(=O)[C@H](Cc2cccnc2)NC(=O)[C@H](NC(=O)[C@@H](N)Cc2ccc(Cl)cc2)CSSC[C@@H](C(=O)N[C@@H](Cc2ccc3ccccc3c2)C(N)=O)NC1=O`, for which the inhibition constant (Ki) was greater than 1000 nM in test [1]; 23.6 nM in test [2] (cho); greater than 1000 nM in test [3] (cho); 317 nM in test [4] (cho); greater than 1000 nM in test [5] (cho).

With `C[C@@H](O)[C@@H]1NC(=O)[C@H](CCCCN)N(C)C(=O)[C@@H](Cc2c[nH]c3ccccc23)NC(=O)[C@H](Cc2cccnc2)NC(=O)[C@H](NC(=O)[C@@H](N)Cc2ccc(C(F)(F)F)cc2)CSSC[C@@H](C(=O)N[C@@H](Cc2ccc3ccccc3c2)C(N)=O)NC1=O` (H-[Phe(4-CF3)][dC][3Pal][dW][NMeK]TC[2Nal]-NH2; disulfide 2-7), the Ki in test [2] is 40.2 nM; in test [3] it was greater than 1000 nM; in test [4], 11.3 nM; in test [5], 1250 nM.
